Data reported in ChEMBL document CHEMBL1139414, “Conformationally constrained analogues of diacylglycerol. 29. Cells sort diacylglycerol-lactone chemical zip codes to produce diverse and selective biological activities” (J Med Chem, 2008).

Target: Protein kinase C alpha type (Mus musculus, UniProt P20444)
Test: Displacement of [3H]PDBu form mouse PKCalpha by scintillation counting
Method in brief: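 Partially purified mouse PKCα; competition with [³H]PDBU. ID50 obtained by fitting a sigmoidal competition curve and converted to Ki = ID50/(1+L/Kd). Pure compounds tested at 6–7 concentrations; crude library compounds at a single 1 μM concentration. Triplicates per concentration, at least three experiments; mean ± SEM.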

| SMILES | Ki [nM] |
| --- | --- |
| CN(C)c1ccc(/C=C2/CC(CO)(COC(=O)C3CCCCC3)OC2=O)cc1 (racemic) | 373 |
| CN(C)c1ccc(/C=C2/CC(CO)(COC(=O)c3ccccc3)OC2=O)cc1 (racemic) | 654 |
| Cc1ccccc1C(=O)OCC1(CO)C/C(=C/c2ccccc2)C(=O)O1 (racemic) | 135 |
| Cc1cc(C)c(C(=O)OCC2(CO)C/C(=C/c3ccccc3)C(=O)O2)c(C)c1 (racemic) | 60.2 |
| CC(C)c1cc(C(C)C)c(C(=O)OCC2(CO)C/C(=C/c3ccccc3)C(=O)O2)c(C(C)C)c1 (racemic) | 160 |
| CN(C)c1ccc(C(=O)OCC2(CO)C/C(=C/c3ccccc3)C(=O)O2)cc1 (racemic) | 251 |
| Cc1ccc(C(=O)OCC2(CO)C/C(=C/c3ccccc3)C(=O)O2)cc1 (racemic) | 138 |
| CCCCCC/C=C1/CC(CO)(COC(=O)c2ccc(C)cc2)OC1=O (racemic) | 60.2 |
| CCCCC(/C=C1/CC(CO)(COC(=O)C(CC)CCCC)OC1=O)CC (racemic) | 62.7 |
| CCCCC(/C=C1/CC(CO)(COC(=O)C2CCCCC2)OC1=O)CC (racemic) | 123 |
| CCCCC(CC)C(=O)OCC1(CO)C/C(=C/c2ccccc2)C(=O)O1 (racemic) | 35 |
| O=C1OC(CO)(COC(=O)C2CCCCC2)C/C1=C/C1CCCCC1 (racemic) | 89.4 |
| O=C1OC(CO)(COC(=O)c2ccccc2)C/C1=C/C1CCCCC1 (racemic) | 203 |
| CCCCC(/C=C1/CC(CO)(COC(=O)c2c(C(C)C)cc(C(C)C)cc2C(C)C)OC1=O)CC (racemic) | 187 |
| CN(C)c1ccc(C(=O)OCC2(CO)C/C(=C/C3CCCCC3)C(=O)O2)cc1 (racemic) | 305 |
| CCCCCCC(=O)OCC1(CO)C/C(=C/C2CCCCC2)C(=O)O1 (racemic) | 77.5 |
| Cc1ccccc1C(=O)OCC1(CO)C/C(=C/C2CCCCC2)C(=O)O1 (racemic) | 110 |
| CC(C)c1cc(C(C)C)c(C(=O)OCC2(CO)C/C(=C/C3CCCCC3)C(=O)O2)c(C(C)C)c1 (racemic) | 174 |
| O=C1OC(CO)(COC(=O)c2ccccc2)C/C1=C/c1ccccc1 (racemic) | 232 |
| CCCCC(CC)C(=O)OCC1(CO)C/C(=C/C2CCCCC2)C(=O)O1 (racemic) | 30.2 |
| O=C1OC(CO)(COC(=O)c2ccc([N+](=O)[O-])cc2)C/C1=C/c1ccccc1 (racemic) | 438 |
| COc1ccc(C(=O)OCC2(CO)C/C(=C/c3ccccc3)C(=O)O2)cc1 (racemic) | 492 |
| CCCCCCC(=O)OCC1(CO)C/C(=C/C(CC)CCCC)C(=O)O1 (racemic) | 74.5 |
| CCCCC(/C=C1/CC(CO)(COC(=O)c2c(C)cc(C)cc2C)OC1=O)CC (racemic) | 66.1 |

| SMILES | Ki [nM] |
| --- | --- |
| O=C1OC(CO)(COC(=O)c2ccc([N+](=O)[O-])cc2)C/C1=C/C1CCCCC1 (racemic) | 426 |
| O=C1OC(CO)(COC(=O)C2CCCCC2)C/C1=C/c1ccccc1 (racemic) | 108 |
| Cc1cc(C)c(C(=O)OCC2(CO)C/C(=C/C3CCCCC3)C(=O)O2)c(C)c1 (racemic) | 69.4 |
| CCCCC(CC)C(=O)OCC1(CO)C/C(=C\c2ccc(Cl)c(F)c2)C(=O)O1 (racemic; form 1) | 12.4 |
| CCCC(CCC)C(=O)OCC1(CO)C/C(=C\c2ccc(F)cc2)C(=O)O1 (racemic; form 1) | 5.53 |
| CC(C)(C)C(=O)OCC1(CO)C/C(=C\c2ccc(F)c(Cl)c2)C(=O)O1 (racemic; form 1) | 10.9 |
| CCCC(CCC)C(=O)OCC1(CO)C/C(=C\c2ccc(Cl)c(F)c2)C(=O)O1 (racemic; form 1) | 3.38 |
| COc1ccc(/C=C2\CC(CO)(COC(=O)c3ccc(N(C)C)cc3)OC2=O)cc1 (racemic; form 1) | 48 |
| COc1ccc(/C=C2\CC(CO)(COC(=O)c3ccc(OC)cc3)OC2=O)cc1 (racemic; form 1) | 129 |
| COc1ccc(/C=C2\CC(CO)(COC(=O)c3c(C(C)C)cc(C(C)C)cc3C(C)C)OC2=O)cc1 (racemic; form 1) | 8 |
| CCCC(CCC)C(=O)OCC1(CO)C/C(=C\c2ccc(F)c(Br)c2)C(=O)O1 (racemic; form 1) | 8.1 |
| COc1ccc(C(=O)OCC2(CO)C/C(=C\c3ccc([N+](=O)[O-])cc3)C(=O)O2)cc1 (racemic; form 1) | 281 |
| CC(C)(C)C(=O)OCC1(CO)C/C(=C\c2ccc(Cl)c(F)c2)C(=O)O1 (racemic; form 1) | 7.9 |
| COc1ccc(C(=O)OCC2(CO)C/C(=C\c3ccc(N(C)C)cc3)C(=O)O2)cc1 (racemic; form 1) | 103 |
| COc1ccc(/C=C2\CC(CO)(COC(=O)c3c(C)cc(C)cc3C)OC2=O)cc1 (racemic; form 1) | 3.7 |
| CCCC(CCC)C(=O)OCC1(CO)C/C(=C\c2ccc(F)c(Cl)c2)C(=O)O1 (racemic; form 1) | 2.45 |
| CN(C)c1ccc(/C=C2\CC(CO)(COC(=O)c3ccc([N+](=O)[O-])cc3)OC2=O)cc1 (racemic; form 1) | 213 |
| CCC(C(=O)OCC1(CO)C/C(=C\c2ccc(-c3ccc(C(F)(F)F)cc3)cc2)C(=O)O1)c1ccccc1 (racemic; form 1) | 108 |
| O=C1OC(CO)(COC(=O)c2ccc([N+](=O)[O-])cc2)C/C1=C\c1ccc([N+](=O)[O-])cc1 (racemic; form 1) | 660 |
| CCCCC(CC)C(=O)OCC1(CO)C/C(=C\c2ccc(Cl)c(F)c2)C(=O)O1 (racemic; form 2) | 4.89 |
| CCCC(CCC)C(=O)OCC1(CO)C/C(=C\c2ccc(F)c(Br)c2)C(=O)O1 (racemic; form 2) | 2.66 |
| COc1ccc(C(=O)OCC2(CO)C/C(=C\c3ccc([N+](=O)[O-])cc3)C(=O)O2)cc1 (racemic; form 2) | 103 |
| CCC(C(=O)OCC1(CO)C/C(=C\c2ccc(-c3ccc(C(F)(F)F)cc3)cc2)C(=O)O1)c1ccccc1 (racemic; form 2) | 18.3 |

The next lines start with the values.

| Ki [nM] | SMILES |
| --- | --- |
| 357 | CCCCCCC(=O)OCC1(CO)C/C(=C/c2ccc(N(C)C)cc2)C(=O)O1 (racemic) |
| 103 | O=C1OC(CO)(COC(=O)c2ccc(C(F)(F)F)cc2)C/C1=C/c1ccccc1 (racemic) |
| 28.9 | CCCCCC/C=C1/CC(CO)(COC(=O)C2CCCCC2)OC1=O (racemic) |
| 131 | CCCCCC/C=C1/CC(CO)(COC(=O)c2ccc(N(C)C)cc2)OC1=O (racemic) |
| 55.7 | CCCCCC/C=C1/CC(CO)(COC(=O)c2ccc(C(F)(F)F)cc2)OC1=O (racemic) |
| 146 | CCCCCC/C=C1/CC(CO)(COC(=O)c2ccc([N+](=O)[O-])cc2)OC1=O (racemic) |
| 187 | CCCCC(/C=C1/CC(CO)(COC(=O)c2ccc(C(F)(F)F)cc2)OC1=O)CC (racemic) |
| 312 | CCCCC(/C=C1/CC(CO)(COC(=O)c2ccccc2)OC1=O)CC (racemic) |
| 49.5 | CCCCCC/C=C1/CC(CO)(COC(=O)c2ccccc2C)OC1=O (racemic) |
| 41.4 | CCCCCC/C=C1/CC(CO)(COC(=O)c2c(C)cc(C)cc2C)OC1=O (racemic) |
| 89.6 | CCCCCCC(=O)OCC1(CO)C/C(=C/c2ccccc2)C(=O)O1 (racemic) |
| 106 | O=C1OC(CO)(COC(=O)c2ccc(C(F)(F)F)cc2)C/C1=C/C1CCCCC1 (racemic) |
| 110 | Cc1ccc(C(=O)OCC2(CO)C/C(=C/C3CCCCC3)C(=O)O2)cc1 (racemic) |
| 189 | CCCCC(/C=C1/CC(CO)(COC(=O)c2ccccc2C)OC1=O)CC (racemic) |
| 261 | COc1ccc(C(=O)OCC2(CO)C/C(=C/C3CCCCC3)C(=O)O2)cc1 (racemic) |
| 15.2 | CCCCCC/C=C1/CC(CO)(COC(=O)C(CC)CCCC)OC1=O (racemic) |
| 234 | CCCCC(/C=C1/CC(CO)(COC(=O)c2ccc(OC)cc2)OC1=O)CC (racemic) |
| 105 | CCCCCC/C=C1/CC(CO)(COC(=O)c2ccc(OC)cc2)OC1=O (racemic) |

| Ki [nM] | SMILES |
| --- | --- |
| 98.5 | CCCCCC/C=C1/CC(CO)(COC(=O)c2ccccc2)OC1=O (racemic) |
| 171 | CCCCC(/C=C1/CC(CO)(COC(=O)c2ccc(C)cc2)OC1=O)CC (racemic) |
| 2.96 | CCCC(CCC)C(=O)OCC1(CO)C/C(=C\c2ccc(C(F)(F)F)cc2)C(=O)O1 (racemic; form 1) |
| 15.5 | CCCCC(CC)C(=O)OCC1(CO)C/C(=C/c2ccc(C(F)(F)F)cc2)C(=O)O1 (racemic; form 1) |
| 13.3 | CC(CC(=O)OCC1(CO)C/C(=C/c2cccc(C(F)(F)F)c2)C(=O)O1)CC(C)(C)C (racemic; form 1) |
| 466 | CCCCC(/C=C1/CC(CO)(COC(=O)c2ccc(N(C)C)cc2)OC1=O)CC (racemic; form 1) |
| 2.5 | CCCCCC/C=C1/CC(CO)(COC(=O)c2c(C(C)C)cc(C(C)C)cc2C(C)C)OC1=O (racemic; form 1) |
| 460 | CCCCC(/C=C1/CC(CO)(COC(=O)c2ccc([N+](=O)[O-])cc2)OC1=O)CC (racemic; form 1) |
| 310 | CC(C)C(=O)OCC1(CO)C/C(=C/c2ccccc2C(F)(F)F)C(=O)O1 (racemic; form 1) |
| 12.7 | CCCCC(CC)C(=O)OCC1(CO)C/C(=C\c2ccc(Cl)cc2)C(=O)O1 (racemic; form 1) |
| 12.9 | CCCCC(CC)C(=O)OCC1(CO)C/C(=C\c2ccc(N(C)C)cc2)C(=O)O1 (racemic; form 1) |
| 6.1 | CCCCC(CC)C(=O)OCC1(CO)C/C(=C\c2ccc(F)c(Br)c2)C(=O)O1 (racemic; form 1) |
| 13.1 | CCCCC(CC)C(=O)OCC1(CO)C/C(=C/c2ccc(C(F)(F)F)cc2)C(=O)O1 (racemic; form 2) |
| 134 | CCCCC(/C=C1/CC(CO)(COC(=O)c2ccc(N(C)C)cc2)OC1=O)CC (racemic; form 2) |
| 126 | CCCCCC/C=C1/CC(CO)(COC(=O)c2c(C(C)C)cc(C(C)C)cc2C(C)C)OC1=O (racemic; form 2) |
| 334 | CCCCC(/C=C1/CC(CO)(COC(=O)c2ccc([N+](=O)[O-])cc2)OC1=O)CC (racemic; form 2) |
| 2.9 | CCCCC(CC)C(=O)OCC1(CO)C/C(=C\c2ccc(Cl)cc2)C(=O)O1 (racemic; form 2) |
| 2.07 | CCCCC(CC)C(=O)OCC1(CO)C/C(=C\c2ccc(F)c(Br)c2)C(=O)O1 (racemic; form 2) |
